Measurements from ChEMBL document CHEMBL1152221, “Synthesis and activity of substituted carbamates as potentiators of the alpha4beta2 nicotinic acetylcholine receptor” (Bioorg Med Chem Lett, 2008).
Calls of active or inactive are those of the source. The calls are words filed in the database; no cut-off is given here.

Legend:
[1] = molecular target: T1, Neuronal acetylcholine receptor; alpha4/beta2 (Homo sapiens) (UniProt P17787+P43681); assay: Activity at human alpha4beta2 nAChR assessed as potentiation of nicotine-induced response by fluorescent Ca2+ flux assay relative to nicotine
[2] = molecular target: T1, Neuronal acetylcholine receptor; alpha4/beta2 (Homo sapiens); assay: Activity at human alpha4beta2 nAChR assessed as potentiation of nicotine-induced response by fluorescent Ca2+ flux assay
[3] = molecular target: Neuronal acetylcholine receptor; alpha4/beta2 (Rattus norvegicus) (UniProt P09483+P12390); assay: Displacement of [3H]cystisine from alpha4beta2 nAChR in rat cerebral cortical membrane at >=30 uM; format: cell membranes
[4] = Clearance in Sprague-Dawley rat; format: ADME, organism-based; conditions: in vivo
[5] = molecular target: Neuronal acetylcholine receptor; alpha3/beta4 (Homo sapiens) (UniProt P30926+P32297); assay: Activity at human alpha3beta4 nAChR expressed in Xenopus oocytes assessed as potentiation of acetylcholine-induced response by patch-clamp electrophysiology; format: cell-based; conditions: Oocyte
LLC-PK1 = assay: Efflux ratio of permeability from […] in human MDR1 transfected pig LLC-PK1 cells at 5 uM after 2 hrs; format: ADME, cell-based, Sus scrofa; conditions: llc-pk1, 2 h
In short: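 MDR1-LLC-PK1 cells were seeded at 200,000 cells/well on membrane filters. Transport was run manually on day 5 after plating, in both A-to-B and B-to-A directions, in the presence of 0.1% bovine serum albumin.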

[6] = Ratio of drug level in brain to plasma in Sprague-Dawley rat; format: ADME, organism-based; conditions: brain and plasma
[7] = Metabolic stability in human liver microsomes; format: ADME, Microsome; conditions: read-out: Stability
[8] = molecular target: Neuronal acetylcholine receptor; alpha3/beta2 (Homo sapiens) (UniProt P17787+P32297); assay: Activity at human alpha3beta2 nAChR expressed in Xenopus oocytes assessed as potentiation of acetylcholine-induced response by patch-clamp electrophysiology; format: cell-based; conditions: Oocyte
[9] = Metabolic stability in rat liver microsomes; format: ADME, Microsome; conditions: read-out: Stability

Efficacy [1] [%]	EC12 [2] [µM]	Compound	further results
7	> 100	CC(C)c1cc(C(C)C)n(C[C@H](OC(=O)Nc2ccncc2)C(C)C)n1	–
6	> 50	CC(C)[C@H](Cn1cccn1)OC(=O)Nc1ccc(F)cc1F	–
10	2.4	CC(C)[C@H](Cn1nc(C(F)(F)F)cc1-c1ccccc1)OC(=O)Nc1ccc(F)cc1F	–
9	> 50	CC(C)c1cc(C(C)C)n(C[C@@H](OC(=O)Nc2ccc(F)cc2F)C(C)C)n1	–
18	0.38	CC(C)c1cc(C(C)C)n(CC(OC(=O)Nc2ccccc2)C(C)C)n1 (racemic)	–
9	> 100	Cc1ccccc1NC(=O)O[C@@H](Cn1nc(C(C)C)cc1C(C)C)C(C)C	–
95	0.57	CC[C@H](Cn1nc(C(F)(F)F)cc1C1CCCC1)OC(=O)Nc1ccc(F)cc1F	clearance [4]: 70.5 mL/min/kg
20	0.46	CC[C@H](Cn1nc(C(F)(F)F)cc1C1=CCCC1)OC(=O)Nc1ccc(F)cc1F	–
19	> 10	CC(C)c1cc(C(C)C)n(C[C@@H](NC(=O)Nc2ccc(F)cc2F)C(C)C)n1	–
76	0.25	CC(C)c1cc(C(C)C)n(C[C@H](OC(=O)Nc2ccc(F)cc2F)C(C)C)n1	EC12 [5]: > 100 µM; Ratio (LLC-PK1): 1.1; clearance [4]: 81.7 mL/min/kg; Kp [6]: 1; microsomal CLint [7]: 644 µL/min/mg; EC12 [8]: > 100 µM; microsomal CLint [9]: > 399 µL/min/mg
15	1.18	CC[C@H](Cn1nc(C)cc1C)OC(=O)Nc1ccc(F)cc1F	–
10	> 100	CC(C)c1cc(C(C)C)n([C@@H](C)[C@@H](C)OC(=O)Nc2ccc(F)cc2F)n1 (racemic)	–
89	0.34	CC(C)c1cc(C(C)C)n(C[C@H](OC(=O)Nc2ccc(Oc3ccccc3)cc2)C(C)C)n1	–
13	2.7	CC(C)c1cc(C(C)C)n(C[C@H](OC(=O)NC2CCCCC2)C(C)C)n1	–
77	0.14	COc1ccc(NC(=O)O[C@@H](Cn2nc(C(C)C)cc2C(C)C)C(C)C)cc1	–
3	> 100	CC[C@H](Cn1nc(C(F)(F)F)cc1C1CCCO1)OC(=O)Nc1ccc(F)cc1F (some centres not stated)	–
11	3.7	CC(C)c1cc(C(C)C)n(CC(OC(=O)Nc2ccc(F)cc2F)C(C)(C)C)n1 (racemic)	–

The next lines start with the compound.

Compound	Efficacy [1] [%]	EC12 [2] [µM]	further results
CC[C@H](Cn1nc(C(F)(F)F)cc1C1CC1)OC(=O)Nc1ccc(F)cc1F	54	0.7	–
CC(C)[C@H](Cn1nc(C(F)(F)F)cc1C(F)(F)F)OC(=O)Nc1ccc(F)cc1F	16	3.9	–
Cc1cccc(NC(=O)O[C@@H](Cn2nc(C(C)C)cc2C(C)C)C(C)C)c1	25	0.9	–
CC(C)c1cc(C(C)C)n(CC(OC(=O)Nc2ccsc2)C(C)C)n1 (racemic)	12	0.7	–
CC(C)c1cc(C(C)C)n([C@H](C)[C@@H](C)OC(=O)Nc2ccc(F)cc2F)n1 (racemic)	12	1.3	–
Cc1ccc(NC(=O)O[C@@H](Cn2nc(C(C)C)cc2C(C)C)C(C)C)cc1	59	0.13	–
CC[C@H](Cn1ccc(C(F)(F)F)n1)OC(=O)Nc1ccc(F)cc1F	15	0.89	–
CC(C)[C@H](Cn1nccc1C(F)(F)F)OC(=O)Nc1ccc(F)cc1F	30	2.1	–
CC(C)c1cc(C(C)C)n(C[C@H](OC(=O)Nc2ccc(Cl)cc2)C(C)C)n1	91	0.33	–
CC[C@H](Cn1nc(C(F)(F)F)cc1C1CCCCC1)OC(=O)Nc1ccc(F)cc1F	88	0.38	–
CC[C@H](Cn1nc(C(F)(F)F)cc1C1CCNCC1)OC(=O)Nc1ccc(F)cc1F	-3	> 100	–
CCCOc1ccc(NC(=O)O[C@@H](Cn2nc(C(C)C)cc2C(C)C)C(C)C)cc1	107	0.33	–
CC[C@H](Cn1nc(C(C)C)cc1C(C)C)OC(=O)Nc1ccc(F)cc1F	83	0.38	–
CCOc1ccc(NC(=O)O[C@@H](Cn2nc(C(C)C)cc2C(C)C)C(C)C)cc1	100	0.11	Activity [3]: inactive; clearance [4]: 30 mL/min/kg
CC(C)c1cc(C(C)C)n(C[C@H](NC(=O)Nc2ccc(F)cc2F)C(C)C)n1	25	0.31	EC12 [5]: > 100 µM; Ratio (LLC-PK1): 1.1; clearance [4]: 50 mL/min/kg; Kp [6]: 1; EC12 [8]: > 100 µM
CC(C)c1cc(C(C)C)n([C@@H]2CCC[C@H]2OC(=O)Nc2ccc(F)cc2F)n1	73	0.25	–
CCc1cc(C(F)(F)F)nn1C[C@H](OC(=O)Nc1ccc(F)cc1F)C(C)C	50	0.21	–
CC(C)c1cc(C(C)C)n(C[C@@H](C)OC(=O)Nc2ccc(F)cc2F)n1	15	0.7	–
CC(C)c1cc(C(C)C)n(C[C@H](OC(=O)Nc2ccc(C(F)(F)F)cc2)C(C)C)n1	106	0.4	–
